What was measured:
[1] = biological target: TRAF2 and NCK-interacting protein kinase (Homo sapiens) (UniProt Q9UKE5); assay: Inhibition of ZC2 Lys2 labeling site in human A-375 cells at 0.5 uM by KiNativ Profiling analysis relative to control; assay type: cell-based
[2] = biological target: Mitogen-activated protein kinase kinase kinase kinase 4 (Homo sapiens, UniProt O95819); assay: Inhibition of ZC1/HGK Lys1 labeling site in human A-375 cells at 0.5 uM by KiNativ Profiling analysis relative to control; assay type: cell-based
Sequence of Mitogen-activated protein kinase kinase kinase kinase 4 (O95819 2-1239 limits assumed): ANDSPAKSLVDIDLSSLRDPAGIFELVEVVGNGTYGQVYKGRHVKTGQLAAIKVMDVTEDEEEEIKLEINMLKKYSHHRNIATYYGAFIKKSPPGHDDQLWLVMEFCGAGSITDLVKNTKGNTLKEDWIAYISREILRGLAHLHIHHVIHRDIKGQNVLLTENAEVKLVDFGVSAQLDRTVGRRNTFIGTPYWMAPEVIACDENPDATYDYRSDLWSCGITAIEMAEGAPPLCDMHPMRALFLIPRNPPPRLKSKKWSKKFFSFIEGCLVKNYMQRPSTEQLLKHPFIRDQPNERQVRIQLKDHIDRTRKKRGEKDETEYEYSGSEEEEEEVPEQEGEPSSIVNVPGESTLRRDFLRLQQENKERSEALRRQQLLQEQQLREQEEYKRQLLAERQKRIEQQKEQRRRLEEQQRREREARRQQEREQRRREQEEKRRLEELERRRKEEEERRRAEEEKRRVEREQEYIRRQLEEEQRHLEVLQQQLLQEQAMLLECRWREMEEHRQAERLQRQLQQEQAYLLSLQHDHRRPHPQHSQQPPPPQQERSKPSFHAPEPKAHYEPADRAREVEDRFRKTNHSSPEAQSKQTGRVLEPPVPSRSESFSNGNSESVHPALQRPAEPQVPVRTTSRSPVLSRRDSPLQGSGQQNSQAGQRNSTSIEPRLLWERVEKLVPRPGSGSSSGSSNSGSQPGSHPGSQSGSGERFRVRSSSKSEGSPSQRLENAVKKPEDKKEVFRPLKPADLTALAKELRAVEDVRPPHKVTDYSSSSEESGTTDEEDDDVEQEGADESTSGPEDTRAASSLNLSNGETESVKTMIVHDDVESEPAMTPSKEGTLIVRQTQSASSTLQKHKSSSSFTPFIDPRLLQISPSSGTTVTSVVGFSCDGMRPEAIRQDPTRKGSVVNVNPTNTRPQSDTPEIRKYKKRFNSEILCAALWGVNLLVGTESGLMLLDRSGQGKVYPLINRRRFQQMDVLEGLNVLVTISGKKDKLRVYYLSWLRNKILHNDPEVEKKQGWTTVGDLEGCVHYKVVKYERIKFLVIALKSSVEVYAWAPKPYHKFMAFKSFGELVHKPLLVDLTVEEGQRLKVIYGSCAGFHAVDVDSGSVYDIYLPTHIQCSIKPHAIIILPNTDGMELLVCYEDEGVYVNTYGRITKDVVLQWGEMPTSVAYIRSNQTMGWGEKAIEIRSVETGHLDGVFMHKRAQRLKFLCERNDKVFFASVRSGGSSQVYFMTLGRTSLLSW

[3] = biological target: T1, Inhibitor of nuclear factor kappa-B kinase subunit epsilon (Homo sapiens) (UniProt Q14164); assay: Inhibition of IKKe Lys2 labeling site in human A-375 cells at 0.5 uM by KiNativ Profiling analysis relative to control; assay type: cell-based
T1 sequence (whole entry): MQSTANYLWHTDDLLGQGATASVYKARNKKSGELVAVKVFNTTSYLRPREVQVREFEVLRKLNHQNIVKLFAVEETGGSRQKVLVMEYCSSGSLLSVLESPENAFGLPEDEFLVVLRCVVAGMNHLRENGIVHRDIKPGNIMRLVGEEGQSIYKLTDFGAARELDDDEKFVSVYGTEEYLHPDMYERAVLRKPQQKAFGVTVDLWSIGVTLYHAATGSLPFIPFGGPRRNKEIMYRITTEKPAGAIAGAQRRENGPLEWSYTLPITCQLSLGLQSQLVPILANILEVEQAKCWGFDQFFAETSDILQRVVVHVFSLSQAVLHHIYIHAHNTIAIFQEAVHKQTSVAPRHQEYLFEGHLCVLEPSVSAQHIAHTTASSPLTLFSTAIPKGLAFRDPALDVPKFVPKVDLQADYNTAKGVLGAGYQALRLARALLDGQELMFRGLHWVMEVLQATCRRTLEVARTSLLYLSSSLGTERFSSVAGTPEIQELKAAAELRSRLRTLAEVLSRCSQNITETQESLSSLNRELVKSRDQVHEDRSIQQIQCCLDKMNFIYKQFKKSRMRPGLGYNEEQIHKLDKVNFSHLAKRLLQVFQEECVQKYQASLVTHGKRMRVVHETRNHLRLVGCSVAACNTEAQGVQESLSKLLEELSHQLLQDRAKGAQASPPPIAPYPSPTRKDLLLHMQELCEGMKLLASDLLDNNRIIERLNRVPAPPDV

[4] = biological target: T2, Mitogen-activated protein kinase 12 (Homo sapiens) (UniProt P53778); assay: Inhibition of p38 gamma Lys2 labeling site in human A-375 cells at 5 uM by KiNativ Profiling analysis relative to control; assay type: cell-based
T2 sequence (whole entry): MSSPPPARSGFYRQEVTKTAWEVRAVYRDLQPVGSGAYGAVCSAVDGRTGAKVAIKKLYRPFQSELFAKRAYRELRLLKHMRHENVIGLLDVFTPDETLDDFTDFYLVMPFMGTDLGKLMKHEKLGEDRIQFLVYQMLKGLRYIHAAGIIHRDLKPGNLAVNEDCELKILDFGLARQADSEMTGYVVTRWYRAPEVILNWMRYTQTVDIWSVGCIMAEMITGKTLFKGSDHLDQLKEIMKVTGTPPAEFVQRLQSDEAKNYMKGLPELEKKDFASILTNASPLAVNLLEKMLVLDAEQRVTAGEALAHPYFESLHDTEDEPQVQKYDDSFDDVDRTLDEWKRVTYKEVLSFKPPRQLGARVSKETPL

[5] = biological target: Serine/threonine-protein kinase WNK4 (Homo sapiens) (UniProt Q96J92); assay: Inhibition of Wnk4 ACT labeling site in human A-375 cells at 0.05 uM by KiNativ Profiling analysis relative to control; assay type: cell-based
[6] = biological target: Cyclin-dependent kinase 1 (Homo sapiens) (UniProt P06493); assay: Inhibition of CDC2 Lys2 labeling site harbouring DLKPQNLLIDDKGTIK in human A-375 cells at 0.5 uM by KiNativ Profiling analysis relative to control; assay type: cell-based
Outline: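 Live A375 melanoma cells were treated with compound at 5 or 0.5 μM. The cells were then lysed, and the lysates were labeled with a lysine-reactive ATP or ADP-biotin acyl probe (KiNativ). Inhibition is the compound's protection of each kinase labeling-site peptide from probe labeling, relative to untreated control.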

[7] = biological target: DNA-PK/Ku70/Ku85 (Homo sapiens) (UniProt P78527+P12956+P13010); assay: Inhibition of DNAPK ATP labeling site harbouring EHPFLVKGGEDLR in human A-375 cells at 0.05 uM by KiNativ Profiling analysis relative to control; assay type: cell-based
[8] = biological target: Serine/threonine-protein kinase 10 (Homo sapiens) (UniProt O94804); assay: Inhibition of LOK Lys1 labeling site harbouring NKETGALAAAKVIETK in human A-375 cells at 0.05 uM by KiNativ Profiling analysis relative to control; assay type: cell-based
[9] = biological target: Serine/threonine-protein kinase SMG1 (Homo sapiens) (UniProt Q96Q15); assay: Inhibition of SMG1 ATP labeling site harbouring SYPYLFKGLEDLHLDER in human A-375 cells at 0.5 uM by KiNativ Profiling analysis relative to control; assay type: cell-based
Sequence of Serine/threonine-protein kinase SMG1 (Homo sapiens) (Q96Q15 whole entry): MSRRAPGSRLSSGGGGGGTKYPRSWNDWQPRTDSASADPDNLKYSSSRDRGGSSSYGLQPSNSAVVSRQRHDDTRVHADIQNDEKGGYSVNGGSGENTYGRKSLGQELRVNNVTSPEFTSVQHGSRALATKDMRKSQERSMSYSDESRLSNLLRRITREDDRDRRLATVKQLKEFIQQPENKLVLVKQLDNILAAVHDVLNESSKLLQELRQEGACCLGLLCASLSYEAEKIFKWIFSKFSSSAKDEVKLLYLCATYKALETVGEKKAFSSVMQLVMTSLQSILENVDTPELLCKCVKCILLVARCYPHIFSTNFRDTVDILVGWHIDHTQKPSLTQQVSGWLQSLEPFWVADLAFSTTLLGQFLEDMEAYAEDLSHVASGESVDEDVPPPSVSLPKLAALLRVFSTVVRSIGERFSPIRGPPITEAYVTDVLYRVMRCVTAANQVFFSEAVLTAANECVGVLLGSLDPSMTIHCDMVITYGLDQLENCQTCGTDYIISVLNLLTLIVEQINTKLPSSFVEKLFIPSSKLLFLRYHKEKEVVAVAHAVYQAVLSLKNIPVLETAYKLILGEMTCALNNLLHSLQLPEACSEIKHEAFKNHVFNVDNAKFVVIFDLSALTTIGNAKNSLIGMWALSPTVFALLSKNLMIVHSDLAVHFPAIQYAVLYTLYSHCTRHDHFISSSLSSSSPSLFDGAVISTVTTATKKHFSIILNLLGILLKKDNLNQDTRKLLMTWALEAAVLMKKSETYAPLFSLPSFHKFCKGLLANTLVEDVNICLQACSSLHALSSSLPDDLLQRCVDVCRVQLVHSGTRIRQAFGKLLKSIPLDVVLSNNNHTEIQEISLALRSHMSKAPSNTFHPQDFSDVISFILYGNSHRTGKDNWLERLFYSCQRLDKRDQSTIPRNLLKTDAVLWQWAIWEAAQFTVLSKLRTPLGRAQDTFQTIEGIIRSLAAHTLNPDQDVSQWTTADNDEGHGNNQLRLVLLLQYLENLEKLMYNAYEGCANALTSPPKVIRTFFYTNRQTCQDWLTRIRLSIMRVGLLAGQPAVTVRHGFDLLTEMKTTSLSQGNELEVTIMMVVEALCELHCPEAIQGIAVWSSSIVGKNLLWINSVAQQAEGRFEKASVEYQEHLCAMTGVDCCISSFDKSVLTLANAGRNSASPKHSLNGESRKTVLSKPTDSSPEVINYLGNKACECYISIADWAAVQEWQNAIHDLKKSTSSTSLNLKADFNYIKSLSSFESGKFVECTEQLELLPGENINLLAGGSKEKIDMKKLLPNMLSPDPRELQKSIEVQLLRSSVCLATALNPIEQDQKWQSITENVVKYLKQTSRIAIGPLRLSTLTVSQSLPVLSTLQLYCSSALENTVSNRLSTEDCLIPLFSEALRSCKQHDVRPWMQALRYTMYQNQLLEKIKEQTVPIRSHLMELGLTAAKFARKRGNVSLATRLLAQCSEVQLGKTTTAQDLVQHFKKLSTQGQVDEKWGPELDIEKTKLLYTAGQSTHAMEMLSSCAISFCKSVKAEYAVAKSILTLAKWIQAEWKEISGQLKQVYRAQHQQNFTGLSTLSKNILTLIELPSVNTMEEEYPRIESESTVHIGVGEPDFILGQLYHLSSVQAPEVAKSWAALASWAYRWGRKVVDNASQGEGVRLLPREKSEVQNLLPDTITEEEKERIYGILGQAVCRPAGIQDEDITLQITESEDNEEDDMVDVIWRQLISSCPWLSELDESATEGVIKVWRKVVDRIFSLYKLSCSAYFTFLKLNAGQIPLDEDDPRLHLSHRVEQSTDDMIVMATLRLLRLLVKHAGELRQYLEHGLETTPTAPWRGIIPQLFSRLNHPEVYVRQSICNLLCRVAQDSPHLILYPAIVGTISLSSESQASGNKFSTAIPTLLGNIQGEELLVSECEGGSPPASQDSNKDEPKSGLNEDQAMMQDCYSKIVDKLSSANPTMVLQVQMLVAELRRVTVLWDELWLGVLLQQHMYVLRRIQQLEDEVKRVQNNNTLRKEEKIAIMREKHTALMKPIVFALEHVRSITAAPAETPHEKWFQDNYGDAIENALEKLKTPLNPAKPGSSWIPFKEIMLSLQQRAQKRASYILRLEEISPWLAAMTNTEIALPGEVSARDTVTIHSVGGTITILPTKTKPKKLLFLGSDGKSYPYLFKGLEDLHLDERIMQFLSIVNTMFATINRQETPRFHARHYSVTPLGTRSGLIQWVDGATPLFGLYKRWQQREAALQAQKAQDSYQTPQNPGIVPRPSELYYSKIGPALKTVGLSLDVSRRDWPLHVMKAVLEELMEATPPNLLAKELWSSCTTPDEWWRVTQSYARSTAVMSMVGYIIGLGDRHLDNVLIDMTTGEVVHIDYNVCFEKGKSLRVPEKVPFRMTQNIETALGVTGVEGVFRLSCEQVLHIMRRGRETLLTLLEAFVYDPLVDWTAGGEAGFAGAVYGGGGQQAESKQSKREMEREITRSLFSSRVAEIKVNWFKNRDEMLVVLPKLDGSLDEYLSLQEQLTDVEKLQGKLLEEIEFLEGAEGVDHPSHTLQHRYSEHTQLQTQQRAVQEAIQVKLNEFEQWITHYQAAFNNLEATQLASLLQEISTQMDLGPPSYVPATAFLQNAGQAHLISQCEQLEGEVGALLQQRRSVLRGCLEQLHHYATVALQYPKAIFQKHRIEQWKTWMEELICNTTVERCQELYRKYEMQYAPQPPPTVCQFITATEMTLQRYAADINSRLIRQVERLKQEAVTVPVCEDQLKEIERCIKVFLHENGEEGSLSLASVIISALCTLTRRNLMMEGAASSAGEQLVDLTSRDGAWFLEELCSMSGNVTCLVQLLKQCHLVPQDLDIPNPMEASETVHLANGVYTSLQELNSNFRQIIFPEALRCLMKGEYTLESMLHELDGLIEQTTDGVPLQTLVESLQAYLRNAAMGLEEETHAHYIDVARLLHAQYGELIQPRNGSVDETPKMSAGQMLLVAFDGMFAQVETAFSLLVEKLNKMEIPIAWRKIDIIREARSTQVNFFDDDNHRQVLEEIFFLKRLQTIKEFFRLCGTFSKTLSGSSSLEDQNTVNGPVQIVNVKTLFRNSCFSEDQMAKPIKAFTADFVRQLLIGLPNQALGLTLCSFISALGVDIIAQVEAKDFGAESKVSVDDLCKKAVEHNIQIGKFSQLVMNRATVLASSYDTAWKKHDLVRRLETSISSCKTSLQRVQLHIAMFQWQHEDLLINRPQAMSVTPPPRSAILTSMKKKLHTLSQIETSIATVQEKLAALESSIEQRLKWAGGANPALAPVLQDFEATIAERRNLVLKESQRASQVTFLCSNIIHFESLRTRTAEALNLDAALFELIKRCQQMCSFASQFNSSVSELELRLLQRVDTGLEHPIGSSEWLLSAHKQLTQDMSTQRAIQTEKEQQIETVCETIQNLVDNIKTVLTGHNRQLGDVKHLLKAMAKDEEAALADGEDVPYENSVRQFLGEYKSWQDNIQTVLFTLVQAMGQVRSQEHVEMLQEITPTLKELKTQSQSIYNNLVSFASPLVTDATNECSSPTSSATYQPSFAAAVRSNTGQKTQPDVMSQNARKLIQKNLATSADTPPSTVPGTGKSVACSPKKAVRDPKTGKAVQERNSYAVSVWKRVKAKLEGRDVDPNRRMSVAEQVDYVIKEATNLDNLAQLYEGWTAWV
Outline: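 Live A375 melanoma cells treated with compound at 5 or 0.5 μM, then lysed. Lysate kinases were labeled with a lysine-reactive ATP or ADP-biotin probe. Inhibition was read as protection of labeling sites from the probe.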

[10] = biological target: Serine/threonine-protein kinase WNK2 (Homo sapiens) (UniProt Q9Y3S1); assay: Inhibition of Wnk2 Lys2 labeling site in human A-375 cells at 0.5 uM by KiNativ Profiling analysis relative to control; assay type: cell-based
[11] = biological target: Mitogen-activated protein kinase 9 (Homo sapiens, UniProt P45984); assay: Inhibition of JNK2 Lys2 labeling site in human A-375 cells at 5 uM by KiNativ Profiling analysis relative to control; assay type: cell-based
[12] = biological target: MAP/microtubule affinity-regulating kinase 3 (Homo sapiens) (UniProt P27448); assay: Inhibition of MARK3 Lys2 labeling site in human A-375 cells at 5 uM by KiNativ Profiling analysis relative to control; assay type: cell-based
[13] = Inhibition of p70S6K Lys2 labeling site in human A-375 cells at 5 uM by KiNativ Profiling analysis relative to control; settings: condition cancer
[14] = biological target: Mitogen-activated protein kinase 8 (Homo sapiens, UniProt P45983); assay: Inhibition of JNK1 Lys2 labeling site in human Huh-7 cell lysate at 1 uM by KiNativ Profiling analysis relative to control; assay type: subcellular

Compound | inhibition [1] | inhibition [2] | inhibition [3] | inhibition [4] | inhibition [5] | inhibition [6] | inhibition [7] | inhibition [8] | inhibition [9] | inhibition [10] | inhibition [11] | inhibition [12] | inhibition at 5 µM [13] | inhibition [14]
CCN1CCN(Cc2ccc(NC(=O)c3ccc(C)c(Oc4ccnc5[nH]ccc45)c3)cc2C(F)(F)F)CC1 | 70.8% | 75.6% | 35.7% | > 94% | 10.3% | 13.7% | -9.3% | 47.2% | 3% | -3% | 90.3% | 7.8% | -45.5% | 
CNc1cc(Oc2cc(C(=O)Nc3cc(-n4cnc(C)c4)cc(C(F)(F)F)c3)ccc2C)ncn1 |  |  |  |  |  |  |  |  |  |  |  |  |  | 18.4%
CNc1cc(Oc2cc(C(=O)Nc3cc(N4CCN(C)CC4)cc(C(F)(F)F)c3)ccc2C)ncn1 |  |  |  |  |  |  |  |  |  |  |  |  |  | 7%
CCN1CCN(Cc2ccc(NC(=O)c3ccc(C)c(/C=C/c4cnc5[nH]ccc5c4OC)c3)cc2C(F)(F)F)CC1 | 48.1% | 26.3% | 16.9% | 52.7% | 10.1% | 6.3% | 9.9% | 34.5% | 33.7% | 7.9% | 76.9% | 8.9% | -15.2% | 
